Hits are enriched below; roughly 3.1% of the tested compounds scored in any of these assays.
PHOSPHO1 block: blocks human PHOSPHO1 phosphatase activity; inhibition, % at 13.3 µM; 290,000 tested, 1.1% active; recombinant PHOSPHO1, absorbance phosphatase assay; Q8TCT1; AID 1565; in the data active = inhibition above about 60%
Target sequence (Q8TCT1 whole entry, looked up): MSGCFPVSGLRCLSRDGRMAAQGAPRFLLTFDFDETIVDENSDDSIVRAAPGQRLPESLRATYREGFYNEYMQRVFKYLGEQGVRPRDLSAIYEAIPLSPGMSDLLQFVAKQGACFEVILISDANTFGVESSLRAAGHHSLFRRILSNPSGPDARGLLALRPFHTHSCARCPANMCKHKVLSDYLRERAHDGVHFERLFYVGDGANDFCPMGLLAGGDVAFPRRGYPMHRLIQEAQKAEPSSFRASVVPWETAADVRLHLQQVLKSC
VIM-2 inhibitor: inhibitors of Pseudomonas aeruginosa VIM-2 metallo-beta-lactamase; purified VIM-2, nitrocefin hydrolysis, epi-absorbance fluorescence; inhibition, % at 5.6 µM; 290,000 tested, 0.89% active;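 active = inhibition above the mean of all tested compounds plus 3 SD, cutoff set per screening run, cut at about 7.5% in these data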;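 also: red hydrolysis product quenches plate fluorescence so inhibitors raise well fluorescence; 0% = enzyme with DMSO and 100% = DMSO without enzyme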
IMP-1 inh-1: inhibitors of Pseudomonas aeruginosa IMP-1 metallo-beta-lactamase | purified IMP-1, nitrocefin hydrolysis, epi-absorbance fluorescence | inhibition, % at 5.6 µM | 290,000 tested, 0.45% active | AID 1556;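 active = inhibition above the mean plus 3 SD of all compounds in the same screening run, cut at about 4.5% in these data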;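 also: 0% = IMP-1 with DMSO and 100% = DMSO wells lacking enzyme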
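System: Purified recombinant IMP-1 metallo-beta-lactamase enzyme | Measured by: Fluorescence quenching readout, ex 480/em 530 nm | Replication: Singlicate | Incubation: 15 min preincubation plus 25 min reaction at 25 °C | Evaluation: Percent inhibition from optical density relative to buffer-blank wells | Benchmarks: DMSO with and without IMP-1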
HCV NS3 hel inh: inhibitors of Hepatitis C virus NS3 helicase. 290,000 tested, 0.56% active. inhibition, % at 10.9 µM. NS3 helicase DNA unwinding, Cy5 molecular beacon fluorescence;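 active = inhibition above the mean of all tested compounds plus 3 SD, set per campaign, cut at about 35% in these data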;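 also: 0% = DMSO wells and 100% = thioflavine S control wells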
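System: Hepatitis C virus NS3 helicase domain fragment enzyme | Reagent: Annealed dual-labelled DNA beacon duplex, ATP-started | Compound dosing: 10.9 µM single point, 0.8% DMSO | Incubation: 1 h reaction at 25 °C, ATP-initiated | Technique: Cy5 fluorescence | Evaluation: Percent inhibition from t60/t0 fluorescence ratio | Benchmarks: Low DMSO, high thioflavine S at 110 µM | Replication: Singlicate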
HCV core dimer: blocks dimerization of HCV core protein; TR-FRET GST/Flag-core106 dimerization, 1536-well; inhibition, % at 5 µM; 300,000 tested, 0.33% active;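 active = inhibition above the mean of all tested compounds plus 3 SD, set per screening campaign, cut at about 45% in these data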
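System – GST-tagged and Flag-tagged HCV core protein residues 1-106 · Repeats – one well for each compound · Technique – TR-FRET 671 and 617 nm emission · Doses – one concentration, 5 µM, in 0.5% DMSO · Times – 4 h, 22.5 °C incubation · Also added – Eu donor and XL665 acceptor anti-tag antibodies · Measure – percent inhibition of core106 dimerization signal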
SUMO HTRF inh: blocks human SUMOylation mediated by UBC9 | P63279 | HTRF SUMOylation assay, SAE1/SAE2 + UBC9, in vitro | inhibition, % at 35 µM | 290,000 tested, 0.36% active | AID 2006; in the data active = inhibition above about 50%, passing the limit was not always enough
Target sequence (P63279 whole entry, looked up): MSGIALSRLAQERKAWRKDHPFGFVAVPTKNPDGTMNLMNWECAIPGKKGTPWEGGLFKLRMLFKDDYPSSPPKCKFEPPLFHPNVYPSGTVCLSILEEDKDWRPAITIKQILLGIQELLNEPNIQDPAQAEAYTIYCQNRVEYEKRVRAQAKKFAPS
IMP-1 inh-2: IMP-1 inhibition, counter-screen for VIM-2 inhibitors | purified IMP-1, nitrocefin hydrolysis, epi-absorbance fluorescence | AID 1856 | inhibition, % at 5.6 µM | 1,300 tested, under 10 active | shares compounds with VIM-2 inhibitor; call rule not given here;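 also: 0% = enzyme with vehicle and 100% = vehicle without enzyme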
VIM-2 FRET inh: inhibits VIM-2 in FRET assay to exclude epi-absorbance artifacts; 1,300 tested, 23% active; shares compounds with VIM-2 inhibitor; purified VIM-2, CCF2 FRET substrate hydrolysis; AID 1857; inhibition, % at 5.6 µM;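 active = inhibition above the mean of all tested compounds plus 3 SD, cut at about 19% in these data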;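 also: 0% = VIM-2 plus DMSO and 100% = no enzyme wells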
TEM-1 inh: blocks E. coli TEM-1 beta-lactamase in VIM-2 selectivity screen; shares compounds with VIM-2 inhibitor; Purified TEM-1, nitrocefin hydrolysis, epi-absorbance fluorescence; inhibition, % at 5.6 µM; 1,300 tested, 3% active;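 active = inhibition above that campaign's mean inhibition plus 3 SD, cut at about 0.46% in these data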;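 also: 0% = TEM-1 with DMSO and 100% = TEM-1 with 100 µM potassium clavulanate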
Target sequence (P62593 whole entry, looked up): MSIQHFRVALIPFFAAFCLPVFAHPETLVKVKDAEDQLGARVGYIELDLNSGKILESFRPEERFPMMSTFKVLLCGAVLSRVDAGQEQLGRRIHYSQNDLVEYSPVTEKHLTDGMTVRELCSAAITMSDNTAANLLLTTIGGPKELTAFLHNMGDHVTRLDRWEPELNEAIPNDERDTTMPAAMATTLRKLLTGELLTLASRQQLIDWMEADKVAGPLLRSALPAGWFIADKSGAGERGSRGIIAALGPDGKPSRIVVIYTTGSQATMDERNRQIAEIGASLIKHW
VIM-2 inh conf: confirmation of P. aeruginosa VIM-2 metallo-beta-lactamase inhibitors; AID 2187; 1,300 tested, 96% active; purified VIM-2, nitrocefin hydrolysis, epi-absorbance; inhibition, % at 5.6 µM; shares compounds with VIM-2 inhibitor;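 active = inhibition of the VIM-2 beta-lactamase enzyme above about 11% from the earlier first-round screen, limit read from the data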;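 also: 0% = VIM-2 with DMSO and 100% = buffer wells without enzyme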
* hit, by the source's call; / = no result given.

SMILES | PHOSPHO1 block | VIM-2 inhibitor | IMP-1 inh-1 | HCV NS3 hel inh | HCV core dimer | SUMO HTRF inh | IMP-1 inh-2 | VIM-2 FRET inh | TEM-1 inh | VIM-2 inh conf
Cc1ccc(Sc2c([N+](=O)[O-])ncn2C)cc1 | -12 | -2 | -2 | -4 | 0 | -6 | / | / | / | /
O=C(C[n+]1cccc(CNC(=O)c2ccc(OC(F)F)cc2)c1)Nc1ccc(F)cc1 | -10 | 2 | -1 | -50 | -1 | 21 | / | / | / | /
CC(C)NC(=O)[C@H]1N2C(=O)c3ccccc3C2SC1(C)C (stereo partly specified) | 40 | -2 | -1 | 1 | 0 | 6 | / | / | / | /
CCN1CCN(c2ccc(NC(=O)c3ccc(Br)o3)cc2)CC1 | / | 15* | -1 | 1 | / | -2 | -3 | -2 | -4 | 24*
Cc1nc(-c2ccccn2)nc(N(C)c2ccccc2)c1Cl | 35 | 21* | -6 | -12 | 5 | 6 | -5 | -52 | -6 | 34*
O=C(O)CN1C(=O)C(=O)N(Cc2ccc(C(F)(F)F)cc2)C1=O | 20 | -3 | -4 | 10 | 10 | 21 | / | / | / | /
Cc1cc2nc(N=C(N)N)nc(C)c2cc1C | 10 | 17* | -2 | -4 | / | -1 | -4 | 0 | -5 | 26*
NC(=O)COc1cc2oc(=O)c3c(c2cc1Cl)CCCC3 | 36 | 14* | 0 | -11 | 0 | 14 | -3 | -3 | -3 | 19*
NS(=O)(=O)c1ccc(N=Nc2c(O)c(C(=O)O)cc3ccccc23)cc1 | 43 | -2 | -4 | 35 | -3 | 11 | / | / | / | /
Cc1ccc(-c2n[nH]c(=S)n2/N=C/c2ccc(C(=O)O)cc2)cc1 | -72 | 18* | -4 | -4 | 8 | -8 | -4 | 35* | -7 | 23*
c1csc(-c2nn3c(Cn4nnc5ccccc54)nnc3s2)c1 | -3 | 0 | 0 | -6 | 0 | 0 | / | / | / | /
Cc1c(OCC(=O)NCc2ccccn2)ccc2c3c(c(=O)oc12)CCCC3 | 29 | 17* | -1 | -4 | 5 | 10 | -2 | -3 | -18 | 26*
CCOc1ccc(/C=N/NC(=O)c2nnn(-c3nonc3N)c2CN(C)C2CCCCC2)cc1 | 45 | -2 | 0 | -4 | 0 | 0 | / | / | / | /
Cc1ccc(-c2cn3c(=S)[nH]nc3s2)cc1 | 68* | 45* | -4 | -1 | -3 | -4 | -4 | 69* | -6 | 54*
O=c1cc(-c2ccncc2)oc2c1ccc1ccccc12 | 46 | 17* | -4 | 5 | 15 | 26 | -3 | -1 | -4 | 23*
O=C(c1ccc(Br)o1)N1CCN(c2ccc3nnc(-c4ccccc4)n3n2)CC1 | 18 | 16* | -2 | -3 | 9 | 12 | -3 | -2 | -2 | 24*
CSc1ccc(CN2CCC(O)CC2)cc1 | / | -2 | -1 | -2 | / | / | / | / | / | /
CCOC(=O)N1CCN(c2ccnc3cc(Cl)ccc23)CC1 | 24 | -2 | -3 | 1 | -9 | 15 | / | / | / | /
COc1ccc(/C=C2/SC(=S)N(CCCC(=O)N3CCN(C)CC3)C2=O)cc1 | 34 | 17* | 1 | -45 | -1 | 11 | -2 | 4 | -6 | 31*
COc1cc(/C=N/NC(N)=O)ccc1OCC(=O)N1C(C)CCCC1C (stereo unspecified) | 48 | -3 | -1 | 2 | 0 | 14 | / | / | / | /
NNC(=O)c1snnc1-c1ccccc1 | 23 | -2 | -3 | 12 | 3 | 11 | / | / | / | /
O=C(CSc1nnc(NC(=O)c2cc(Br)ccc2Cl)s1)NCC1CCCO1 (stereo unspecified) | 29 | 25* | -3 | 4 | -5 | -5 | -3 | 48* | -5 | 33*
CC(=O)N1CCN(S(=O)(=O)c2cccc(C(=O)NNC(=O)COc3ccc(Cl)cc3C)c2)CC1 | / | / | / | / | 1 | / | / | / | / | /
CCN1CCN(CCCNC(=O)CCCn2nc(C)c3sc4ccccc4c3c2=O)CC1 | -6 | 13* | -1 | -8 | 5 | -2 | -4 | 4 | -6 | 16*
Cc1nc(NCc2cccnc2)c2c3c(sc2n1)CCCC3 | 10 | 15* | -2 | 6 | 0 | -1 | -4 | -9 | -5 | 31*
SMILES | PHOSPHO1 block | VIM-2 inhibitor | IMP-1 inh-1 | HCV NS3 hel inh | HCV core dimer | SUMO HTRF inh | IMP-1 inh-2 | VIM-2 FRET inh | TEM-1 inh | VIM-2 inh conf
CC(C)c1ccc(NC(=O)CSc2nc3ccsc3c(=O)n2CCC(=O)O)cc1 | 7 | -2 | -6 | 32 | 3 | -11 | / | / | / | /
CC(C)c1cc(N2CCN(C(=O)c3ccco3)CC2)n2c(nc3ccccc32)c1C#N | -3 | 15* | -1 | -2 | 10 | 40 | -4 | -6 | -5 | 32*
COc1cccc(OCC(=O)NNC(=O)C(=O)Nc2cccc(C)c2)c1 | 37 | -2 | -5 | 7 | 1 | 6 | / | / | / | /
CN(CCNC(=O)c1cc2c(=O)n(C)c3ccccc3c2n1C)Cc1ccccc1 | 7 | 17* | -1 | -16 | -4 | 5 | -4 | 2 | -8 | 26*
CCOC(=O)c1cc(NC(=O)Cc2ccc(S(=O)(=O)N3CCOCC3)s2)cc(C(=O)OCC)c1 | / | / | / | / | 5 | / | / | / | / | /
Cc1c2cnn(CC(=O)NCCCN3CC(C)CC(C)C3)c(=O)c2c(C)n1Cc1ccccc1Cl (stereo unspecified) | 51 | 3 | 0 | -18 | -6 | -8 | / | / | / | /
CCN(C(=O)c1cc2c(C)nc3ccccc3c2o1)c1cc(Cl)ccc1OC | 37 | 2 | -1 | -24 | 10 | 14 | / | / | / | /
COc1ccc(OC)c(/C=N/NC(=O)CC2C(=O)NN=C2C)c1 (stereo unspecified) | 16 | 29* | -1 | -11 | -4 | 32 | -3 | 63* | -5 | 46*
CCOc1ccccc1N1CCN(C(=O)c2cc(-c3cccnc3)nc3c(Cl)cccc23)CC1 | 33 | -5 | -3 | -4 | 4 | 0 | / | / | / | /
Cc1ccc(C)c(NC(=O)COC(=O)CCC(=O)c2cccs2)c1 | 24 | -1 | -1 | 3 | 1 | 6 | / | / | / | /
CCN1CCN(CCNC(=O)CCc2c(C)c3c(C)nn(-c4ccccc4)c3n(C)c2=O)CC1 | 10 | 19* | -4 | -18 | -4 | -1 | -3 | -1 | -3 | 30*

Bioassay records deposited in PubChem by several laboratories.
